From ChEMBL document CHEMBL3616416, “Imidazolidine-4-one derivatives in the search for novel chemosensitizers of Staphylococcus aureus MRSA: synthesis, biological evaluation and molecular modeling studies” (Eur J Med Chem, 2015)
Converted amounts (≈) assume the structure as drawn. The source made the active and inactive calls. The rule behind the calls is not given here.

Legend:
Staphylococcus aureus [1] = test: Antimicrobial activity against methicillin-resistant Staphylococcus aureus HEMSA incubated for 20 hrs by serial dilution broth microplate method; type: functional
In short: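 Broth microdilution MIC per CLSI in Mueller-Hinton broth against clinical isolate MRSA HEMSA 5. Bacterial suspension adjusted to OD 0.5, diluted 1:100 and added to serial two-fold dilutions of test agent. Ampicillin/sulbactam used at 2:1 ratio. Growth read after 20 h at 37 °C.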

Staphylococcus aureus [2] = test: Antimicrobial activity against Staphylococcus aureus ATCC 25923 incubated for 20 hrs by serial dilution broth microplate method; type: functional; details: ATCC 25923, 20 h
In short: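 Broth dilution per CLSI in Mueller-Hinton broth, serial two-fold dilutions; compounds alone against reference strain, inoculum from suspension at OD 0.5 diluted 1:100; read after 20 h at 37 °C. MIC taken as lowest concentration inhibiting growth.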

Staphylococcus aureus [3] = test: Potentiation of oxacillin-induced antibacterial activity against Staphylococcus aureus ATCC 25923 assessed as reduction in oxacillin MIC at 0.5 mM incubated for 20 hrs by serial dilution broth microplate method; type: functional, organism-based
[4] = target: T1, Methicillin resistance mecR1 protein (Staphylococcus aureus) (UniProt P0A0B1); test: Inhibition of MecR1 in methicillin-resistant Staphylococcus aureus HEMSA assessed as reduction in oxacillin A MIC at 0.25 mM incubated for 20 hrs by serial dilution broth microplate method
T1 sequence (whole entry): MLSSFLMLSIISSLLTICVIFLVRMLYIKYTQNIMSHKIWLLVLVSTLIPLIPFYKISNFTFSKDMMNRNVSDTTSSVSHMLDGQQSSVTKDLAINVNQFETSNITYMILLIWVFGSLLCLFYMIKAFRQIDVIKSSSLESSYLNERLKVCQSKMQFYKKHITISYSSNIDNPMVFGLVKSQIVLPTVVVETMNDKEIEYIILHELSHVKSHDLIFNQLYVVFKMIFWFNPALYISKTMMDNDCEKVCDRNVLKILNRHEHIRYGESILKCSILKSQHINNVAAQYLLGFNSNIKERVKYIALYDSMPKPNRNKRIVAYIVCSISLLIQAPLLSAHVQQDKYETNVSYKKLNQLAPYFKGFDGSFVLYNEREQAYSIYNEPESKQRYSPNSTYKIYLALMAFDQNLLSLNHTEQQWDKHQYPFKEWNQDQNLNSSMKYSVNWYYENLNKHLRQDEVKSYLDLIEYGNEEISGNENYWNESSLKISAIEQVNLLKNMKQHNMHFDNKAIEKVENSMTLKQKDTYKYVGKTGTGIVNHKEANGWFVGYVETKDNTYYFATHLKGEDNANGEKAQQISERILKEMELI
In short: (§1)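 Chemosensitization in MRSA HEMSA 5 measured by CLSI broth microdilution in Mueller-Hinton broth. Serial two-fold dilutions of antibiotic (oxacillin, cloxacillin, ampicillin/sulbactam 2:1, ciprofloxacin or neomycin) combined with compound at fixed concentration not exceeding ¼ of its own MIC. Inoculum OD 0.5 diluted 1:100. Read after 20 h at 37 °C. Result given as fold reduction of antibiotic MIC.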

Staphylococcus aureus [5] = test: Resistance index, ratio of MIC for methicillin-resistant Staphylococcus aureus HEMSA to MIC for Staphylococcus aureus ATCC 25923; type: functional
Staphylococcus aureus [6] = test: Potentiation of oxacillin-induced antibacterial activity against Staphylococcus aureus ATCC 25923 assessed as reduction in oxacillin MIC at 0.0005 mM incubated for 20 hrs by serial dilution broth microplate method; type: functional, organism-based
[7] = target: T1, Methicillin resistance mecR1 protein (Staphylococcus aureus); test: Inhibition of MecR1 in methicillin-resistant Staphylococcus aureus HEMSA assessed as reduction in ampicillin and sulbactam MIC at 0.0039 mM incubated for 20 hrs by serial dilution broth microplate method; in short: as §1
[8] = target: T1, Methicillin resistance mecR1 protein (Staphylococcus aureus); test: Inhibition of MecR1 in methicillin-resistant Staphylococcus aureus HEMSA assessed as reduction in neomycin MIC at 0.0039 mM incubated for 20 hrs by serial dilution broth microplate method; in short: as §1
[9] = target: T1, Methicillin resistance mecR1 protein (Staphylococcus aureus); test: Inhibition of MecR1 in methicillin-resistant Staphylococcus aureus HEMSA assessed as reduction in ciprofloxacin MIC at 0.0039 mM incubated for 20 hrs by serial dilution broth microplate method; in short: as §1
[10] = target: T1, Methicillin resistance mecR1 protein (Staphylococcus aureus); test: Inhibition of MecR1 in methicillin-resistant Staphylococcus aureus HEMSA assessed as reduction in oxacillin A MIC at 0.0039 mM incubated for 20 hrs by serial dilution broth microplate method; in short: as §1
Staphylococcus aureus [11] = test: Potentiation of neomycin-induced antibacterial activity against Staphylococcus aureus ATCC 25923 assessed as reduction in […] MIC incubated for 20 hrs by serial dilution broth microplate method; type: functional, organism-based
[12] = target: T1, Methicillin resistance mecR1 protein (Staphylococcus aureus); test: Inhibition of MecR1 in methicillin-resistant Staphylococcus aureus HEMSA assessed as reduction in cloxacillin MIC at 0.0039 mM incubated for 20 hrs by serial dilution broth microplate method; in short: as §1
Staphylococcus aureus [13] = test: Potentiation of ciprofloxacin -induced antibacterial activity against Staphylococcus aureus ATCC 25923 assessed as reduction in […] MIC incubated for 20 hrs by serial dilution broth microplate method; type: functional, organism-based
Staphylococcus aureus [14] = test: Potentiation of […] antibacterial activity against Staphylococcus aureus ATCC 25923 assessed as reduction in cloxacillin MIC incubated for 20 hrs by serial dilution broth microplate method; type: functional, organism-based
Staphylococcus aureus [15] = test: Potentiation of […] antibacterial activity against Staphylococcus aureus ATCC 25923 assessed as reduction in ampicillin and sulbactam MIC MIC incubated for 20 hrs by serial dilution broth microplate method; type: functional, organism-based
[16] = target: T1, Methicillin resistance mecR1 protein (Staphylococcus aureus); test: Inhibition of MecR1 in methicillin-resistant Staphylococcus aureus HEMSA assessed as reduction in neomycin MIC at 0.5 mM incubated for 20 hrs by serial dilution broth microplate method; in short: as §1
[17] = target: T1, Methicillin resistance mecR1 protein (Staphylococcus aureus); test: Inhibition of MecR1 in methicillin-resistant Staphylococcus aureus HEMSA assessed as reduction in cloxacillin MIC at 0.5 mM incubated for 20 hrs by serial dilution broth microplate method; in short: as §1
[18] = target: T1, Methicillin resistance mecR1 protein (Staphylococcus aureus); test: Inhibition of MecR1 in methicillin-resistant Staphylococcus aureus HEMSA assessed as reduction in ciprofloxacin MIC at 0.5 mM incubated for 20 hrs by serial dilution broth microplate method; in short: as §1
[19] = target: T1, Methicillin resistance mecR1 protein (Staphylococcus aureus); test: Inhibition of MecR1 in methicillin-resistant Staphylococcus aureus HEMSA assessed as reduction in ampicillin and sulbactam MIC at 0.5 mM incubated for 20 hrs by serial dilution broth microplate method; in short: as §1
[20] = target: T1, Methicillin resistance mecR1 protein (Staphylococcus aureus); test: Inhibition of MecR1 in methicillin-resistant Staphylococcus aureus HEMSA assessed as reduction in oxacillin A MIC at 0.5 mM incubated for 20 hrs by serial dilution broth microplate method; in short: as §1
[21] = target: T1, Methicillin resistance mecR1 protein (Staphylococcus aureus); test: Inhibition of MecR1 in methicillin-resistant Staphylococcus aureus HEMSA assessed as reduction in neomycin MIC at 0.25 mM incubated for 20 hrs by serial dilution broth microplate method; in short: as §1
[22] = target: T1, Methicillin resistance mecR1 protein (Staphylococcus aureus); test: Inhibition of MecR1 in methicillin-resistant Staphylococcus aureus HEMSA assessed as reduction in ampicillin and sulbactam MIC at 0.25 mM incubated for 20 hrs by serial dilution broth microplate method; in short: as §1
[23] = target: T1, Methicillin resistance mecR1 protein (Staphylococcus aureus); test: Inhibition of MecR1 in methicillin-resistant Staphylococcus aureus HEMSA assessed as reduction in ciprofloxacin MIC at 0.25 mM incubated for 20 hrs by serial dilution broth microplate method; in short: as §1
[24] = target: T1, Methicillin resistance mecR1 protein (Staphylococcus aureus); test: Inhibition of MecR1 in methicillin-resistant Staphylococcus aureus HEMSA assessed as reduction in cloxacillin MIC at 0.25 mM incubated for 20 hrs by serial dilution broth microplate method; in short: as §1

Structure (SMILES) | MIC (Staphylococcus aureus [1]) [µM] | MIC (Staphylococcus aureus [2]) [µM] | Activity (Staphylococcus aureus [3]) | Ratio (Staphylococcus aureus [5]) | Activity (Staphylococcus aureus [11]) | Activity (Staphylococcus aureus [13]) | Activity (Staphylococcus aureus [14]) | Activity (Staphylococcus aureus [15]) | other results
CC1(c2cccc3ccccc23)NC(=O)N(CCCCCN)C1=O (stereo unspecified) | 1000 (≈ 325 µg/mL) | > 1000 | inactive | – | – | – | – | – | inhibition [4]: inactive
NC[C@@H]1O[C@H](O[C@H]2[C@@H](O)[C@H](O[C@@H]3[C@@H](O)[C@H](N)C[C@H](N)[C@H]3O[C@H]3O[C@H](CN)[C@@H](O)[C@H](O)[C@H]3N)O[C@@H]2CO)[C@H](N)[C@@H](O)[C@@H]1O [FRAMYCETIN] | 240 (≈ 148 µg/mL) | 1 (≈ 0.615 µg/mL) | – | 240 | – | – | – | – | –
O=C1NC(N2CCNCC2)=N/C1=C\c1cc2ccccc2c2ccccc12 | 15.6 (≈ 5.56 µg/mL) | 1.9 (≈ 0.677 µg/mL) | – | 8 | inactive | inactive | inactive | inactive | Activity (Staphylococcus aureus [6]): inactive; inhibition [7]: inactive; inhibition [8]: inactive; inhibition [9]: inactive; inhibition [10]: inactive; fold change (FC) [12]: 2
COc1ccc(/C=C2\NC(=O)N(CC(O)CNCCCN3CCN(C)CC3)C2=O)cc1 (stereo unspecified) | > 1000 | > 1000 | inactive | – | inactive | inactive | inactive | inactive | inhibition [16]: inactive; fold change (FC) [17]: 8; fold change (FC) [18]: 2; fold change (FC) [19]: 2; fold change (FC) [20]: 2
O=C1NC(N2CCNCC2)=N/C1=C\c1ccsc1 | 1000 (≈ 262 µg/mL) | > 1000 | inactive | – | inactive | inactive | inactive | inactive | inhibition [21]: inactive; inhibition [22]: inactive; inhibition [23]: inactive; inhibition [4]: inactive; inhibition [24]: inactive
Cc1onc(-c2ccccc2Cl)c1C(=O)N[C@@H]1C(=O)N2[C@@H]1SC(C)(C)[C@@H]2C(=O)O [CLOXACILLIN] | 160 (≈ 69.7 µg/mL) | 0.42 (≈ 0.183 µg/mL) | – | – | – | – | – | – | –
CC1(c2cccc3ccccc23)NC(=O)N(CCCN)C1=O (stereo unspecified) | > 1000 | > 1000 | inactive | – | inactive | inactive | inactive | inactive | inhibition [16]: inactive; inhibition [17]: inactive; inhibition [18]: inactive; inhibition [19]: inactive; inhibition [20]: inactive
O=C(O)c1cn(C2CC2)c2cc(N3CCNCC3)c(F)cc2c1=O [CIPROFLOXACIN] | 14 (≈ 4.64 µg/mL) | 0.38 (≈ 0.126 µg/mL) | – | 37 | – | – | – | – | –
